High-throughput results deposited in PubChem by several laboratories.
UBC9 SUMO inh: inhibitors of in vitro SUMOylation cascade, primary screen, biochemical, HTRF, uHTS; SUMO-conjugating enzyme UBC9 (Homo sapiens), P63279; AID 2006, 2009; hit rate 0.36% among 290,000; HTRF SUMOylation assay, SAE1/SAE2 + UBC9; inhibition, % at 35 µM; in the data active = inhibition above about 50%, passing the limit was not always enough
14-3-3 Bad inh: inhibitors of 14-3-3 zeta/Bad binding, primary screen, biochemical, TR-FRET, bovine 14-3-3 zeta. TR-FRET 14-3-3zeta/Dy647-pBad peptide displacement, 1 h. inhibition, % at 21.7 µM. 14-3-3 protein zeta/delta (Bos taurus), P63103. hit rate 0.71% among 220,000. AID 781, 2007;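 active = inhibition above about 70%, limit read from the data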;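 also: 0% = full 14-3-3 plus peptide FRET controls and 100% = background without 14-3-3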
Target sequence (P63103 whole entry, looked up): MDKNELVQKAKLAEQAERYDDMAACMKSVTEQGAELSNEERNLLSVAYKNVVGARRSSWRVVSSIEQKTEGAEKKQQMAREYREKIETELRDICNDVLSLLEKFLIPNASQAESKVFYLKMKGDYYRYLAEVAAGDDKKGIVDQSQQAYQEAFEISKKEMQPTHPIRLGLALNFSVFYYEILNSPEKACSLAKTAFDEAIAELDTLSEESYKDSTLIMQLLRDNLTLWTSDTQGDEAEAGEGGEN
p97 inhibitor: inhibitors of human p97 ATPase, primary screen, biochemical | Transitional endoplasmic reticulum ATPase (Homo sapiens), P55072 | recombinant p97 ATPase, Kinase-Glo ATP luminescence, 3 h | inhibition, % at 8 µM | hit rate 0.42% among 220,000 | AID 1481, 2009; in the data active = inhibition above about 15%;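 also: 0% = DMSO vehicle and 100% = wells lacking enzyme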
NCF1 inh: p47phox/p22phox peptide binding inhibitors, primary screen, biochemical, uHTS, NADPH oxidase regulatory subunit. hit rate 0.53% among 220,000. fluorescence polarization, 2 h. Neutrophil cytosol factor 1 (Homo sapiens), P14598. AID 1274, 2008. inhibition, % at 24.7 µM;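 also: 0% = p47phox with labelled peptide and 100% = labelled peptide alone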
Target sequence (P14598 whole entry, looked up): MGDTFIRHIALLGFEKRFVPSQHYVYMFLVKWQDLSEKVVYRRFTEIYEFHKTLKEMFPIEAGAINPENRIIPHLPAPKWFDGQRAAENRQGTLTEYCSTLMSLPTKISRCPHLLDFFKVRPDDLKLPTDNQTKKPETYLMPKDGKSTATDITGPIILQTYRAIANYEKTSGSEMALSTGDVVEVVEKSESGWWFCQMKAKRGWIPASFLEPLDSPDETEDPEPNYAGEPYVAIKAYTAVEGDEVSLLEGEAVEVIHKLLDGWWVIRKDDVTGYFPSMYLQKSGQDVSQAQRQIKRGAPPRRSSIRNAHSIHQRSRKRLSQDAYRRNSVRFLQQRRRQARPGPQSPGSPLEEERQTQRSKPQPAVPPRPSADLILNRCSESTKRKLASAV
Tb MetRS inh: T. brucei MetRS inhibitors, primary screen, biochemical, luminescence; hit rate 0.4% among 360,000; purified T. brucei MetRS, ATP depletion, Kinase-Glo luminescence; inhibition, % at 11.9 µM;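 active = inhibition above a per-plate cutoff of the control wells' mean inhibition plus 3 SD, cut at about 5.5% in these data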;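 also: 0% = DMSO wells median and 100% = median of wells with control inhibitor compound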
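Test system: purified T. brucei MetRS enzyme. Also added: ATP, methionine and E. coli bulk tRNA substrates. Compound: 11.9 µM single point. Schedule: 15 min enzyme-compound preincubation, 2 h reaction, 10 min detection, 25 °C. Signal: luciferase luminescence of residual ATP, Kinase-Glo. Evaluation: percent inhibition versus plate control medians. Controls: DMSO wells, low control.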
eIF4E 4G PPI: eIF4E–eIF4G protein interaction inhibitors, primary screen, biochemical, uHTS, TR-FRET, eIF4GI fragment. TR-FRET eIF4E-eIF4GI(517-606) binding, 2 h. inhibition, % at 21.7 µM. hit rate 0.37% among 220,000. Eukaryotic translation initiation factor 4E (Mus musculus) + Eukaryotic translation …;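 also: 0% = full FRET control wells and 100% = background wells lacking eIF4GI fragment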
TbMetRS confirm: T. brucei MetRS inhibitors, confirmation, biochemical, luminescence | shares compounds with Tb MetRS inh | T. brucei MetRS enzyme, luminescence (ATP depletion) | inhibition, % at 11.9 µM | hit rate 93% among 1,400 | AID 624412, 2012; in the data active = inhibition above about 7%
Jurkat cytotox: Jurkat T cell cytotoxicity, cytotoxicity control for T. brucei MetRS inhibitor project, luminescence, high throughput; inhibition, % at 8.3 µM; hit rate 12% among 1,400; Jurkat cells viability, ATP luminescence; shares compounds with Tb MetRS inh; in the data active = inhibition above about 15%;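 also: 0% = vehicle and 100% = reference inhibitor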
Tb MetRS inh FP: T. brucei MetRS inhibitors, orthogonal assay for T. brucei MetRS inhibitor project, biochemical, fluorescence polarization. shares compounds with Tb MetRS inh. purified T. brucei MetRS. inhibition, % at 11.9 µM. hit rate 44% among 1,400. AID 651607, 2012; in the data active = inhibition above about 17%;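 also: 0% = vehicle wells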
* hit, by the source's call. In the library only some 1.6% were active in any assay of this set; here they are far more common.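 The calls were made as follows, unless noted: active = inhibition above about 30% (limit read from the data); inactive = the rest.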

CN(CCO)c1ccc2c(c1)OC[C@@H](Cc1ccccc1)NS2(=O)=O was read as Tb MetRS inh 0.
`CC(C)NS(=O)(=O)c1ccc(OCC(=O)Nc2ccc(F)cc2F)cc1` gave UBC9 SUMO inh 8, 14-3-3 Bad inh 3, p97 inhibitor 4, NCF1 inh -3, Tb MetRS inh 0 and eIF4E 4G PPI -2.
For O=C(CCc1nc2ccccc2[nH]1)NCc1ccc2c(c1)OCO2 the results were UBC9 SUMO inh 11, 14-3-3 Bad inh -3, p97 inhibitor 6, NCF1 inh 1, Tb MetRS inh 20*, eIF4E 4G PPI 2, TbMetRS confirm 36*, Jurkat cytotox -5 and Tb MetRS inh FP 13.
For Cc1ccc(NC(=O)Cn2nc(C)c([N+](=O)[O-])c2C)cc1Cl the results were UBC9 SUMO inh 5, 14-3-3 Bad inh -1, p97 inhibitor 1, NCF1 inh -12, Tb MetRS inh 0 and eIF4E 4G PPI 4.
CC(C)NC(=O)C1C(c2ccc(C(F)(F)F)cc2)=Nc2ccccc2N1C(=O)c1cccc(C(F)(F)F)c1 (centres undefined) was read as Tb MetRS inh 1.
Screening CCc1ccc2nc(NC(=O)c3ccc(N4C(=O)CCC4=O)cc3)sc2c1 returned UBC9 SUMO inh 13, 14-3-3 Bad inh 7, p97 inhibitor 6, NCF1 inh -15, Tb MetRS inh -1 and eIF4E 4G PPI -10.
`C=C1C(=O)OCC2C(C(=O)O)=CC3C(C)C(C)=CC123` (centres undefined) gave Tb MetRS inh 0.
Screening CC(=O)N1CCC(C(=O)N2c3ccccc3N=C(c3ccc(C(F)(F)F)cc3)C2C(=O)NC2CCCC2)CC1 (centres undefined) returned Tb MetRS inh 0.
`Cc1cc(Br)ccc1N=C1NC(=O)CS1` gave UBC9 SUMO inh 6 and Tb MetRS inh 1.
`O=C(CSc1ncc(-c2ccccc2)[nH]1)Nc1cccc(O)c1` gave UBC9 SUMO inh 8, 14-3-3 Bad inh -13, p97 inhibitor 5, NCF1 inh -18, Tb MetRS inh 5.6*, eIF4E 4G PPI -3, TbMetRS confirm 13*, Jurkat cytotox 8 and Tb MetRS inh FP 5.
Screening Cc1ccc(N(C(=O)CNC(=O)c2ccco2)C(C(=O)NC2CCCCC2)c2ccncc2)c(C)c1 (centres undefined) returned UBC9 SUMO inh 5 and Tb MetRS inh 0.
Screening O=C(CN1CCN(Cc2ccc(Cl)cc2)CC1)N/N=C/c1c[nH]c2ccccc12 returned UBC9 SUMO inh -11, 14-3-3 Bad inh 11, p97 inhibitor -3, NCF1 inh 3, Tb MetRS inh 8.4*, eIF4E 4G PPI 2, TbMetRS confirm 31*, Jurkat cytotox 0 and Tb MetRS inh FP 16.
CC(=O)c1ccc(N2CCN(C(=O)CCCn3c(=O)[nH]c4ccccc4c3=O)CC2)cc1 was read as UBC9 SUMO inh 8, 14-3-3 Bad inh 7, p97 inhibitor 2, NCF1 inh 0, Tb MetRS inh 23*, eIF4E 4G PPI 3, TbMetRS confirm 32*, Jurkat cytotox 4 and Tb MetRS inh FP 16.
`Cc1ccc(NC(=O)CN2CCOCC2)cc1` gave UBC9 SUMO inh 3 and Tb MetRS inh 1.
`C=CCNC(=O)O/N=C/c1csc([N+](=O)[O-])c1` gave UBC9 SUMO inh 16, 14-3-3 Bad inh -14, p97 inhibitor 9, NCF1 inh -9, Tb MetRS inh 0 and eIF4E 4G PPI 1.
`CN(CC(=O)Nc1cccc(F)c1)C(=O)CCSc1ccc(F)cc1` gave Tb MetRS inh 15*, TbMetRS confirm 42*, Jurkat cytotox 1 and Tb MetRS inh FP 20*.
Cc1cccc(N2CC(C(=O)Nc3nccs3)CC2=O)c1C (centres undefined) was read as UBC9 SUMO inh 11 and Tb MetRS inh 0.
Screening C/C(=N\Nc1nc2ccccc2[nH]1)c1ccc2c(c1)OCO2 returned UBC9 SUMO inh -63, 14-3-3 Bad inh -14, p97 inhibitor -1, NCF1 inh -26, Tb MetRS inh 7.3*, eIF4E 4G PPI -1, TbMetRS confirm 8.8*, Jurkat cytotox 0 and Tb MetRS inh FP 18*.
COc1ccc(/C=C2\SC(=S)N(C(Cc3ccccc3)C(=O)O)C2=O)cc1 (centres undefined) was read as UBC9 SUMO inh 29, 14-3-3 Bad inh 8, p97 inhibitor -2, NCF1 inh -4, Tb MetRS inh 0 and eIF4E 4G PPI 4.
For Nc1cc(C(=O)OCC(=O)NCCNC(=O)COC(=O)c2ccc(Cl)c(N)c2)ccc1Cl the results were UBC9 SUMO inh -15, Tb MetRS inh 11*, TbMetRS confirm 30*, Jurkat cytotox -2 and Tb MetRS inh FP 8.
`O=[N+]([O-])c1ccc(CN2CCN(c3ccccc3)CC2)o1` gave UBC9 SUMO inh 22 and Tb MetRS inh 0.
Screening Cc1ccc2nc(SC(C)C(=O)NC3CCCC3)[nH]c2c1 (centres undefined) returned Tb MetRS inh 0.
O=C(NCc1nc2ccccc2[nH]1)C1=C[C@@H](C2CCCCC2)C[C@@H](OCc2ccc(CO)cc2)O1 was read as UBC9 SUMO inh -2, 14-3-3 Bad inh -5, p97 inhibitor 4, NCF1 inh -32, Tb MetRS inh 9.0*, eIF4E 4G PPI -2, TbMetRS confirm 82*, Jurkat cytotox 1 and Tb MetRS inh FP 54*.
Cc1ccc(NC(=O)CCNS(=O)(=O)c2ccc(Br)s2)cc1 was read as UBC9 SUMO inh -14, Tb MetRS inh 18*, TbMetRS confirm 40*, Jurkat cytotox -1 and Tb MetRS inh FP 24*.
`CC(=O)c1cccc(NC(=O)CSc2nnc(C(C)N(C)C)n2Cc2ccccc2)c1` (centres undefined) gave UBC9 SUMO inh 6, Tb MetRS inh 5.6*, TbMetRS confirm 2, Jurkat cytotox 3 and Tb MetRS inh FP -3.
`COc1ccc(NC(=O)CN2CCCCC2)cc1S(=O)(=O)N1CCCCC1` gave Tb MetRS inh 0.
